Results on 18 compounds are retold here after PubChem BioAssay.

In general, viability refers to a read-out of living cells in per cent, often relative to untreated cells. For orientation: inhibition means how much of the control response was suppressed.

Test [1] is described as follows: OD615 S. cerevisiae growth inhibition, permissive medium, pilot counter-assay, permissive growth control for S. cerevisiae lifespan shortening project (AID 705;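 active means growth inhibition above 25% in both replicates, a cutoff set 3 SD above the mean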). The conditions noted are these: OD615, 24 h, at 10 µM, hits give high values. The gist of the method:
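assay system = Saccharomyces cerevisiae strain carrying genetically modified DeaD replicative-lifespan system | technique = absorbance (optical density) at 615 nm | buffer or medium = permissive raffinose/galactose medium | timing = cells pre-grown 4 h, then 24 h compound exposure, 30 °C humidified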

The nature of test [2]: Restrictive medium S. cerevisiae growth inhibition, OD615, pilot screen of yeast lifespan reduction project, restrictive growth control (AID 706;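 active means growth inhibition above a set limit, 3 SD over mean compound inhibition, in both replicates, cut at about 43% in these data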;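 further: modified DeaD lifespan yeast strain shifted to restrictive glucose medium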). The conditions noted are these: OD615, 48 h, at 10 µM, hits give high values. The gist of the method: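 System: modified S. cerevisiae. Buffer or medium: CSMM-D glucose medium. Incubation: 4 h pre-growth plus 48 h compound exposure, 30 °C. Detection: absorbance (optical density) measured at 615 nm.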

The nature of test [3]: viability gain of MRP-1-high H69AR cells under doxorubicin, pilot screen, MRP-1 activator project, CellTiter-Glo, duplicate (AID 807;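 active means viability increase at or above a cutoff of the median across tested compounds plus 3 SD, cut at about 8.5% in these data, passing the limit was not always enough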;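 further: compound pretreatment 18-22 h then 72 h combined with doxorubicin; 0% = doxorubicin alone and 100% = vehicle without doxorubicin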). The conditions noted are these: H69AR viability with doxorubicin, CellTiter-Glo luminescence; at 10 µM; hits give high values. On the technique in general: ATP-based viability assays read luminescence as a measure of living cells.
The nature of test [4]: growth suppression of beta-catenin knockout HCT116, pilot screen, human colon tumor cells (AID 823;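 active means cell viability at or below a set limit in both duplicate runs, the limit being the all-compound median minus 4 SD, cut at about 23% in these data, passing the limit was not always enough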;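 further: 0% = wells killed by 20 µM Hyamine and 100% = untreated DMSO cell wells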). Conditions: CellTiter-Glo, 60 h, at 10 µM, hits give low values.
Test [5] in a line: growth suppression of PTEN-deleted HCT116, pilot screen, cell-based, HCT116 clonal line, CellTiter-Glo (AID 824).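 Further: 0% = 20 µM Hyamine control and 100% = vehicle cell control.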 The conditions noted are these: 60 h, at 10 µM, hits give low values.
Test [6] is described as follows: inhibitors of the yeast RAM network, pilot screen, dse1pr::URA3 reporter, 5-FOA selection (AID 869;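 active means inhibition over a set limit, the all-compound mean plus 3 SD, in both replicate runs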;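 further: 0% = DMSO wells with no growth and 100% = 10 µM 1-NA-PP1 with full growth; RAM network block rescues cells from 5-FOA so hits raise OD615 growth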). The conditions noted are these: S. cerevisiae dse1pr::URA3 5-FOA growth, OD615, 2 d; at 10 µM; hits give high values; strain carries analog-sensitive mutant Cbk1 kinase.
The nature of test [7]: RAM signaling pathway blockade in yeast – S. cerevisiae, Pdr1DBD-CYC8 efflux-inhibited sensitized strain, primary screen (AID 1298;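 active means RAM network inhibition above 8.4% in each of two replicates, 3 SD over the compound average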;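 further: 0% = DMSO untreated cells without growth and 100% = 10 µM 1-NA-PP1 full growth; higher means more yeast growth rescued from 5-FOA killing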). The conditions noted are these: S. cerevisiae cbk1-as DSE1-URA3 strain, 5-FOA growth OD615, 2 d; at 50 µM; hits give high values.

Unmarked numbers belong to inactive results. Results filed as inconclusive are left out. The source made the active and inactive calls.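 How the source made its calls, unless noted: active means viability at or below 27.92% in each of two runs, the all-compound median minus 4 SD; inconclusive means no clear call, values can overlap the other calls; inactive means the rest.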

With `COc1ccc(C2C(C(=O)N3CCN(c4ccccc4)CC3)c3ccccc3C(=O)N2C)cc1OC` (stereo not given), the values for the growth inhibition in test [1] and in test [2] were -8.36% and -14.2%, respectively. In test [3], the viability increase is -1.19%. The viability in test [4] was 97.1%; in test [5] it was 99.3%. The inhibition in test [6] is 1.28%. For the same compound, in test [7], the RAM network inhibition was 0.53%.

For the compound `CCCOCCOC(=O)c1[nH]c2c(c1C)C(=O)CC(c1cc(OC)ccc1OC)C2` (stereo not given), the growth inhibition in test [1] is -12.2%; in test [2], -4.79%. Moreover, the viability increase in test [3] was -4.21%. Moreover, the viability in test [4] is 17.3% (active); in test [5], 20.6% (active). Also, in test [7], the RAM network inhibition is 8.16%.

`O=C(CSc1nnc2ccccn12)N1CCc2ccccc2C1`: the growth inhibition in test [1] was -8.87%; in test [2] it was 0.78%. Further, the viability increase in test [3] was -0.88%. The viability in test [4] is 99.7%; in test [5] it was 93.2%. The inhibition in test [6] was 1.54%. Moreover, in test [7], the RAM network inhibition is 2.11%.

For the compound `Cc1ccc(NC(=O)CSc2nnc(Cn3c(=O)sc4ccccc43)n2C)cc1`, the growth inhibition was -5.8% in test [1] and -12.1% in test [2]. Further, in test [3], the viability increase was -1.58%. Further, the results for the viability in test [4] and in test [5] were 93.6% and 96.4%, respectively. In test [7], the RAM network inhibition is 8.73%.

Turning to `NC(=O)CSc1ncnc2c1oc1ccccc12`, the growth inhibition in test [1] is -17.7%; in test [2], -9.65%. In addition, in test [3], the viability increase is -2.08%. Moreover, the viability in test [4] is 99.5%; in test [5], 91.6%. The inhibition in test [6] was 0.41%. For the same compound, in test [7], the RAM network inhibition was 0.74%.

Consider `CCCCCCSc1cc(C)nc2ncnn12`, for which the growth inhibition is -19% in test [1] and 2.92% in test [2]. For the same compound, the viability increase in test [3] was -0.06%. Moreover, the viability in test [4] was 93.6%; in test [5], 83.2%. Besides, the RAM network inhibition in test [7] is 0.21%.

For the compound `Cc1ccc(CN2CCNC(=O)C2CC(=O)O)cc1` (stereo not given), the growth inhibition in test [1] was 2.7%; in test [2], -8.03%. Moreover, the viability increase in test [3] is -1.2%. In addition, the viability was 97.3% in test [4] and 92.4% in test [5]. Moreover, the RAM network inhibition in test [7] is 0.83%.

Consider `Cc1ccc(S(=O)(=O)N(CC(O)CN2CCCCC2)c2ccccc2)cc1` (stereo not given), for which the growth inhibition is 0.475% in test [1] and 0.56% in test [2]. The viability increase in test [3] was -2.49%. Further, the viability in test [4] was 71.6%; in test [5], 96.6%. In test [6], the inhibition is 2.97%. Also, the RAM network inhibition in test [7] was 3.38%.

On to `O=C(CSc1nc2c(c(=O)n1-c1ccc(Cl)cc1)SCC2)Nc1nccs1`, for which the values for the growth inhibition in test [1] and in test [2] were -2.95% and -4.84%, respectively. In addition, the viability increase in test [3] is -2.93%. Besides, the viability in test [4] is 82.5%; in test [5], 78.4%. Besides, the inhibition in test [6] is 3.08%. The RAM network inhibition in test [7] is 5.03%.

On to `O=C(O)C1C2C=CC3(CN(C/C=C/c4ccccc4)C(=O)C13)O2` (stereo not given), for which the values for the growth inhibition in test [1] and in test [2] were -17.1% and -3.43%, respectively. Moreover, the viability increase in test [3] is -2.86%. Also, the viability in test [4] is 94%; in test [5], 100%. Moreover, in test [6], the inhibition is 1.28%. In addition, the RAM network inhibition in test [7] was 3.71%.

As to `CCOc1ccc(Cn2nnc(C(=O)Nc3cc(OC)cc(OC)c3)c2N)cc1`, the growth inhibition in test [1] is -2.1%; in test [2], 0.885%. For the same compound, the viability increase in test [3] was -5.5%. Besides, the viability is 86% in test [4] and 88% in test [5]. For the same compound, the RAM network inhibition in test [7] was 2.46%.

`Cn1c(C(=O)NCCc2ccsc2)cc2c(=O)n(C)c3ccccc3c21`: the growth inhibition in test [1] is -13.2%; in test [2] it was -8.68%. For the same compound, the viability increase in test [3] was -4.49%. Moreover, the viability is 105% in test [4] and 92.2% in test [5]. Moreover, the inhibition in test [6] is 2.64%. Also, the RAM network inhibition in test [7] was 4.41%.

Turning to `COc1cc(NC(=O)c2ccc(S(=O)(=O)N(C)C)cc2)cc(OC)c1OC`, the growth inhibition in test [1] is -4.25%; in test [2], -12.5%. Further, in test [3], the viability increase was -2.66%. In addition, the viability in test [4] was 92.9%; in test [5], 94.3%. Moreover, the inhibition in test [6] is 0.985%. Besides, the RAM network inhibition in test [7] is 3.48%.

Consider `COc1ccc(S(=O)(=O)N2CCN(C)CC2)c2ccccc12`, for which the growth inhibition in test [1] is -8.04%; in test [2], -2.78%. Moreover, in test [3], the viability increase was -3.62%. Further, the results for the viability in test [4] and in test [5] were 102% and 91.3%, respectively. Moreover, in test [6], the inhibition was 1.06%. Also, the RAM network inhibition in test [7] was 2.19%.

Regarding `CC(NC(=O)C1CCC(=O)N1Cc1ccc(F)cc1)c1ccc2c(c1)OCCO2` (stereo not given), the growth inhibition in test [1] was -1.08%; in test [2], -4.75%. In addition, the viability increase in test [3] is -1.94%. The viability in test [4] was 96.4%; in test [5], 94.9%. Further, in test [6], the inhibition is 0.975%. The RAM network inhibition in test [7] is 4.36%.

On to `CCCC(=O)N=c1sc2cccc(F)c2n1C`, for which the growth inhibition was -9.43% in test [1] and -11.1% in test [2]. The viability increase in test [3] is -2.75%. The viability in test [4] is 99%; in test [5], 93.2%. In addition, in test [6], the inhibition was 0.795%. In test [7], the RAM network inhibition was 5.05%.

Turning to `O=C(CCc1nc2ccccc2[nH]1)Nc1ccc2c(c1)OCCO2`, the growth inhibition in test [1] was -17.1%; in test [2], -18.4%. In test [3], the viability increase was -2.36%. For the same compound, the viability was 94.2% in test [4] and 94.8% in test [5]. Besides, the RAM network inhibition in test [7] was 0.89%.

In the case of `CCOC(=O)Cn1c(=O)oc2cc(S(=O)(=O)NCc3ccccn3)ccc21`, the growth inhibition was -14% in test [1] and -21.4% in test [2]. Moreover, the viability increase in test [3] is -1.25%. In addition, the viability in test [4] was 105%; in test [5] it was 95.1%. In test [6], the inhibition is 1.79%. Also, the RAM network inhibition in test [7] was 3.14%.
